Measurements from different studies.
Protocols differ between the studies behind these lines.
Read-out: cell growth or viability

For `C[C@H](Nc1ccc2c(c1)OCCn1cc(N3C(=O)OC[C@H]3C(F)F)nc1-2)C(N)=O`, the EC50 was 0.0312 µM (EFM-19; ATP luminescence; 5 days).
With `CN(C)CCNC(=O)c1cccn2c(=O)c3cc4ccccc4cc3nc12` the IC50 was 16.2 µM (PLC-PRF-5; imaging; 72 h).
`Cc1cc(C)n(Cn2ccnc2)n1` gave an IC50 of 50.3 µM (SH-SY5Y; MTT; 24 h).
The EC50 of `Cc1nc(NC(=O)N2CCC[C@H]2C(N)=O)sc1-c1ccnc(C(C)(C)C(F)(F)F)c1` is reported as 0.38 µM (EFM-19; ATP luminescence; 5 days).
`CNC(=O)c1cc(Oc2ccc(NC(=O)Nc3ccc(Cl)c(C(F)(F)F)c3)cc2)ccn1` gave an IC50 of 4.08 µM (PLC-PRF-5; imaging; 72 h).
`Cc1nc(Nc2ncc(C(=O)Nc3c(C)cccc3Cl)s2)cc(N2CC[C@H](O)C2)n1` gave an inhibition of 66% (SUP-B15; ATP luminescence; 10 µM; 72 h).
`Cc1cc(Cn2ccnc2)nn1C` has an IC50 of 487 µM (SH-SY5Y; MTT; 24 h).
For `COc1ccc(C[C@H](N)C(=O)N[C@H]2[C@@H](O)[C@H](n3cnc4c(N(C)C)ncnc43)O[C@@H]2CO)cc1`, the IC50 was 1.36 µM (J774.1; resazurin; 72 h).
